Results from ChEMBL document CHEMBL1126763, “Nonpeptide angiotensin II receptor antagonists. Synthesis and biological activity of potential prodrugs of benzimidazole-7-carboxylic acids” (J Med Chem, 1993).

Legend:
[1] = biological target: T1, Angiotensin II receptor (Rattus norvegicus) (UniProt P29089+P25095+P35351); experiment: Inhibitory activity on AII (100 ng/kg iv)-induced pressor response after administration at 0.1 mg/kg po in conscious male Sprague-Dawley rats at 5 h.; type: functional, organism-based; parameters: dose 0.1 mg/kg
In short: (§1)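 Conscious male Sprague-Dawley rats received test compounds orally at 0.1 mg/kg. AII (100 ng/kg iv) was given as a pressor challenge at each time point after dosing, and percent inhibition of the pressor response was recorded. Experiments were run in duplicate (n = 2); parent drug and one ester used n = 3. Inhibition may vary by less than 30%.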

[2] = biological target: T1, Angiotensin II receptor (Rattus norvegicus); experiment: Inhibitory activity on AII (100 ng/kg iv)-induced pressor response after administration at 0.1 mg/kg po in conscious male Sprague-Dawley rats at 3 h.; type: functional, organism-based; parameters: dose 0.1 mg/kg; in short: as §1
Rattus norvegicus [3] = experiment: Inhibitory activity on AII (100 ng/kg iv) -induced pressor response after administration at 0.1 mg/kg po in Dawley rats at 1 h; type: functional; in short: as §1
[4] = biological target: T1, Angiotensin II receptor (Rattus norvegicus); experiment: Inhibitory activity on AII (100 ng/kg iv)-induced pressor response after administration at 0.1 mg/kg po in conscious male Sprague-Dawley rats at 2 h.; type: functional, organism-based; parameters: dose 0.1 mg/kg; in short: as §1
Rattus norvegicus [5] = experiment: Inhibitory activity on AII (100 ng/kg iv) -induced pressor response after administration at 0.1 mg/kg po in Dawley rats at 0.5 h; type: functional; in short: as §1
[6] = biological target: T1, Angiotensin II receptor (Rattus norvegicus); experiment: Inhibitory activity on AII (100 ng/kg iv)-induced pressor response after administration at 0.1 mg/kg po in conscious male Sprague-Dawley rats at 24 h.; type: functional, organism-based; parameters: dose 0.1 mg/kg; in short: as §1
[7] = biological target: T1, Angiotensin II receptor (Rattus norvegicus); experiment: Inhibitory activity on AII (100 ng/kg iv)-induced pressor response after administration at 0.1 mg/kg po in conscious male Sprague-Dawley rats at 7 h.; type: functional, organism-based; parameters: dose 0.1 mg/kg; in short: as §1
[8] = biological target: T1, Angiotensin II receptor (Rattus norvegicus); experiment: Inhibitory effect on AII (100 ng/kg iv)-induced pressor response after administration at 0.1 mg/kg po in conscious male Sprague-Dawley rats at 0.5 h.; type: functional, organism-based; parameters: dose 0.1 mg/kg; in short: as §1
[9] = Tested against A II at (100 ng/kg iv) in Dawley rats (n=2). 24 h; type: functional; in short: as §1
[10] = biological target: T1, Angiotensin II receptor (Rattus norvegicus); experiment: Inhibitory activity on AII (100 ng/kg iv)-induced pressor response at 0.1 mg/kg po in conscious male Sprague-Dawley rats at 1 h.; type: functional, organism-based; parameters: dose 0.1 mg/kg; in short: as §1
[11] = Tested for Half- life in rat liver homogenate (2%); type: ADME
In short: (§2)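 Prodrugs (final 10 μg/mL) were incubated at 37 °C in rat 1% small intestine homogenate, 2% liver homogenate or 10% plasma. Aliquots taken from 10 s to 30 min were deproteinized with methanol, and the residue was redissolved in 1/15 M phosphate buffer. Released parent acid was measured by HPLC (ODS column, UV 258 nm, 0.01 M KH2PO4/MeCN 55/45). t1/2 was taken from the concentration change; mean ± SD, n = 3.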

[12] = Tested for Half- life in rat plasma homogenate (10%) at 37 degree Centigrade; type: ADME; in short: as §2
[13] = Tested for half- life in rat small intestine homogenate (1%); type: ADME; in short: as §2

| Structure (SMILES) | inhibition [1] | inhibition [2] | inhibition in vivo at 0.1 mg/kg (Rattus norvegicus [3]) | inhibition [4] | inhibition in vivo at 0.1 mg/kg (Rattus norvegicus [5]) | inhibition [6] | inhibition [7] | inhibition [8] | Inhibition [9] | inhibition [10] | half-life [11] | half-life [12] | half-life [13] |
| --- | --- | --- | --- | --- | --- | --- | --- | --- | --- | --- | --- | --- | --- |
| CCCCOC(=O)c1cccc2nc(CCCC)n(Cc3ccc(-c4ccccc4-c4nn[nH]n4)cc3)c12 | 88% | 78% | 40% | 80% | 16% | 76% | 90% | – | – | – | – | – | – |
| CCCCc1nc2cccc(C(=O)OCc3oc(=O)oc3C)c2n1Cc1ccc(-c2ccccc2-c2nnn(Cc3oc(=O)oc3C)n2)cc1.CCCCc1nc2cccc(C(=O)OCc3oc(=O)oc3C)c2n1Cc1ccc(-c2ccccc2-c2nnnn2Cc2oc(=O)oc2C)cc1 | 59% | 60% | – | 33% | – | – | 46% | 7% | 17% | 9% | – | – | – |
| CCCCc1nc2cccc(C(=O)O)c2n1Cc1ccc(-c2ccccc2-c2nnnn2C)cc1 | 59% | 56% | 29% | 29% | 12% | 16% | 53% | – | – | – | – | – | – |
| CCCCc1nc2cccc(C(=O)OCCN3CCOCC3)c2n1Cc1ccc(-c2ccccc2-c2nn[nH]n2)cc1 | 96% | 96% | 94% | 96% | 67% | 66% | 96% | – | – | – | – | – | – |
| CCCCc1nc2cccc(C(=O)OCCN3CCCCC3)c2n1Cc1ccc(-c2ccccc2-c2nn[nH]n2)cc1 | 62% | 69% | 47% | 46% | 20% | 28% | 49% | – | – | – | – | – | – |
| CCOc1nc2cccc(C(=O)OCOC(=O)C(C)(C)C)c2n1Cc1ccc(-c2ccccc2-c2nn[nH]n2)cc1 | 87% | 86% | – | 88% | – | 43% | 86% | 42% | – | 77% | 0.48 min | 0.15 min | 0.3 min |
| CCCCc1nc2cccc(C(=O)OCC)c2n1Cc1ccc(-c2ccccc2-c2nn[nH]n2)cc1 | 68% | – | 25% | 46% | 7% | 47% | 63% | – | – | – | – | – | – |
| CCCCc1nc2cccc(C(=O)OC)c2n1Cc1ccc(-c2ccccc2-c2nn[nH]n2)cc1 | 38% | 47% | 52% | 50% | 11% | 11% | 27% | – | – | – | – | – | – |
| CCCCc1nc2cccc(C(=O)OCCO)c2n1Cc1ccc(-c2ccccc2-c2nn[nH]n2)cc1 | 21% | 11% | 7% | 10% | 7% | 20% | 25% | – | – | – | – | – | – |
| CCCCc1nc2cccc(C(=O)OCCN(C)C)c2n1Cc1ccc(-c2ccccc2-c2nn[nH]n2)cc1 | 26% | 32% | 19% | 27% | 0% | 9% | 14% | – | – | – | – | – | – |
| CCOc1nc2cccc(C(=O)OC(C)OC(=O)OC3CCCCC3)c2n1Cc1ccc(-c2ccccc2-c2nnn[nH]2)cc1 (stereo unspecified) [CANDESARTAN CILEXETIL] | – | – | – | – | – | – | – | – | – | – | 2.29 min | 2.73 min | 4.92 min |
| CCCCc1nc2cccc(C(=O)OCOC(=O)C(C)(C)C)c2n1Cc1ccc(-c2ccccc2-c2nn[nH]n2)cc1 | 92% | 95% | – | 96% | – | 50% | 86% | 58% | – | 90% | 3.61 min | 0.69 min | 1.08 min |
| CCCCc1nc2cccc(C(=O)O)c2n1Cc1ccc(-c2ccccc2-c2nnn(C)n2)cc1 | 13% | 9% | 26% | 6% | 22% | 23% | 26% | – | – | – | – | – | – |
| CCCCc1nc2cccc(C(=O)O)c2n1Cc1ccc(-c2ccccc2-c2nn[nH]n2)cc1 | – | – | 33% | 45% | 8% | 42% | – | – | – | – | – | – | – |
| CCCCc1nc2cccc(C(=O)O)c2n1Cc1ccc(-c2ccccc2-c2nnn(COC(=O)C(C)(C)C)n2)cc1.CCCCc1nc2cccc(C(=O)O)c2n1Cc1ccc(-c2ccccc2-c2nnnn2COC(=O)C(C)(C)C)cc1 | 67% | 63% | – | 33% | – | 32% | 69% | 7% | – | 4% | 9.8 min | 3.94 min | 22.7 min |
